GPR7 antagonist: antagonists of human GPR7 (neuropeptides B/W receptor 1); P48145; GPR7-expressing cells, fluorescence antagonist assay; hit rate 1.1% among 290,000; AID 1861; inhibition, % at 4.4 µM; in the data active means inhibition above about 16%, passing the limit was not always enough;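 further: cells stimulated with the agonist NPW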
core dimer inh: HCV core protein dimerization inhibition | hit rate 0.33% among 300,000 | TR-FRET GST/Flag-core106 dimerization, 1536-well | inhibition, % at 5 µM | AID 1899;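 active means inhibition above the mean of all tested compounds plus 3 SD, set per screening campaign, cut at about 45% in these data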
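Assay system – GST-tagged and Flag-tagged HCV core protein residues 1-106 · Quantity – core106 proteins, GST 13.5 nM and Flag 17 nM · Benchmarks – unlabelled core106 and no-GST-core106 wells · Read-out basis – percent inhibition of core106 dimerization signal · Detection – time-resolved FRET, ex 340 nm, em 617 and 671 nm · Schedule – 4 h at 22.5 °C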
HCV NS3 hel inh: inhibitors of Hepatitis C virus NS3 helicase. NS3 helicase DNA unwinding, Cy5 molecular beacon fluorescence. inhibition, % at 10.9 µM. hit rate 0.56% among 290,000. AID 1800;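 active means inhibition above the mean of all tested compounds plus 3 SD, set per campaign, cut at about 35% in these data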
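Material: hepatitis C virus NS3 helicase domain fragment enzyme; measured by: Cy5 fluorescence, 0 and 60 min reads; control set: DMSO and thioflavine S; incubation: 60 min unwinding reaction at 25 °C after ATP addition; read-out basis: % inhibition from 60/0 min fluorescence ratio, DMSO 0%, thioflavine S 100%; repeats: singlicate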
p-CIP stab down: lowers stability of the mouse p/CIP coactivator protein; AID 1984; F442A p/CIP-EGFP cells, EGFP fluorescence, 16 h; hit rate 0.01% among 290,000; Q05BA5; decrease of EGFP signal, % at 10 µM;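 active means EGFP signal decrease of at least 30% at 10 µM or well 3 SD below plate mean, unless failing retest; inactive means the rest, including hits failing retest or dose response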
DNA FID counter: counter-screen for HCV NS3 helicase inhibitors: DNA intercalator displacement | DNA fluorescent intercalator displacement, fluorescence | inhibition, % at 7.9 µM | hit rate 0.17% among 290,000; in the data active means inhibition above about 37%;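 further: higher means more ethidium bromide displaced from hairpin DNA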
GPR7 antag conf: human GPR7 antagonism, confirmation assay | inhibition, % at 4.4 µM | AID 1952 | GPR7-expressing cells, calcium fluorescence antagonist mode | shares compounds with GPR7 antagonist | hit rate 52% among 2,400; in the data active means inhibition above about 24%;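 further: stimulated with the GPR7 agonist NPW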
MCHR1 antagonist: counter-screen for GPR7 antagonists: antagonists of human MCHR1; AID 2148; shares compounds with GPR7 antagonist; inhibition, % at 4.4 µM; MCHR1-expressing cells, fluorescence antagonist assay; hit rate 62% among 2,400; in the data active means inhibition above about 22%
Of the large screens only hits and unclear results are named; the others gave an inactive call (follow-up assays come after a bar, where shown). An excerpt weighted towards active compounds, which were near 1.9% of everything screened.

Cc1ccc(COn2c(-c3ccc(Cl)cc3)nc3ccc([N+](=O)[O-])cc32)cc1	none
CCC(=O)c1ccc(OCC(O)Cn2c(C)nc3ccccc32)cc1 (configuration not stated)	GPR7 antagonist 28 | GPR7 antag conf inactive | MCHR1 antagonist 57
Cc1ccc(-n2c(SCC(N)=O)nnc2-c2ccc(S(=O)(=O)N3CCCCC3)cc2)c(C)c1	GPR7 antagonist 35.4 | GPR7 antag conf 45.4 | MCHR1 antagonist inactive
O=C(CCN1C(=O)C2CCCCC2C1=O)Nc1nc(-c2ccccc2)cs1 (configuration not stated)	none
CC1(C)C2CCC1(CS(=O)(=O)N1CCC(C(=O)O)CC1)C(=O)C2 (configuration not stated)	none
COc1ccc(CCC(=O)N2CCN(c3ccc([N+](=O)[O-])cc3)CC2)cc1OC	none
c1cncc(CNc2nc(-c3cccnc3)nc3ccccc23)c1	none
O=C(Nc1ccc(C(=O)NCCCN2CCCCC2)cc1)C1=CSCCO1	none
O=C(Nc1cccc(-c2ccc(N3CCCCC3)nn2)c1)c1ccco1	none (no result: GPR7 antagonist, HCV NS3 hel inh, p-CIP stab down, DNA FID counter)
CCOC(=O)C1=C(c2ccccc2)NC(=O)NC1c1ccc(O)c(Cl)c1 (configuration not stated)	GPR7 antagonist 75 | GPR7 antag conf 66 | MCHR1 antagonist 49
COc1ccc(-n2c(C)cc(C(=O)COc3ccc(-n4cnnn4)cc3)c2C)cc1	GPR7 antagonist 28 | GPR7 antag conf inactive | MCHR1 antagonist 24
COc1ccccc1C1=NOC(C)(c2nnc(-c3cccc(Cl)c3)o2)C1 (configuration not stated)	none (no result: GPR7 antagonist, HCV NS3 hel inh, p-CIP stab down, DNA FID counter)
C(=C\c1ccccc1)/CSc1nnc(-c2cnccn2)n1Cc1ccco1	GPR7 antagonist 21 | GPR7 antag conf 24 | MCHR1 antagonist 39
Cc1occc1C(=O)NNC(=O)COc1ccc(Br)cc1Br	none
COc1ccc(C(CNC(=O)COc2ccc(C)c(C)c2)N2CCCCC2)cc1 (configuration not stated)	none
Cc1cc(C[n+]2cc(Br)ccc2N)c2ncccc2c1	GPR7 antagonist 30 | GPR7 antag conf 29 | MCHR1 antagonist inactive
O=C(CSc1nccn1-c1ccccc1)Nc1ccc2c(c1)OCO2	GPR7 antagonist 28 | GPR7 antag conf 26 | MCHR1 antagonist 24
CC(C)c1ccccc1NC(=O)Cn1c(-c2ccccc2Cl)nc2ccccc21	GPR7 antagonist 23 | GPR7 antag conf inactive | MCHR1 antagonist inactive
O=C(CCC(=O)N1CCSc2ccccc21)Nc1cccc(F)c1	none
COc1ccc(NC(=O)/C(Cl)=C(/Cl)S(=O)Cc2ccc(Cl)cc2)cn1 (configuration not stated)	GPR7 antagonist 30 (no result: core dimer inh, p-CIP stab down) | GPR7 antag conf 80 | MCHR1 antagonist 93
Cc1ccc(NC(Cc2cc(C)no2)c2ccccc2)cc1 (configuration not stated)	GPR7 antagonist 40 | GPR7 antag conf 34 | MCHR1 antagonist inactive
CC/C(C)=N/Oc1nc(C)cc(C)n1	none
COc1ccc(OC)c(S(=O)(=O)N2CCC(C(=O)NC3CCCCCC3)CC2)c1	GPR7 antagonist 26 | GPR7 antag conf inactive | MCHR1 antagonist inactive
Cc1ccc(C2N(c3ccccc3)C(=S)N3CCCN23)cc1 (configuration not stated)	GPR7 antagonist 24 | GPR7 antag conf inactive | MCHR1 antagonist inactive
CCCc1cnc(NCCNCC(O)COc2ccc(Cl)c(Cl)c2)nc1 (configuration not stated)	GPR7 antagonist 23, DNA FID counter 40 | GPR7 antag conf 31 | MCHR1 antagonist 52
CCN(CC)C(=O)CSc1nc2c(sc(=S)n2-c2ccc(C)cc2C)c(=O)[nH]1	none
Cc1ccc(OCC(=O)N/N=C/c2ccc([N+](=O)[O-])o2)cc1	none
O=C(Nc1ccc(C(=O)NCCCN2CCN(c3ccc(F)cc3)CC2)cc1)C1=CSCCO1	GPR7 antagonist 36.4 | GPR7 antag conf 55.6 | MCHR1 antagonist 73.9
CCOc1ccc2nc(NC(=O)CSc3cn[nH]n3)sc2c1	GPR7 antagonist 22 | GPR7 antag conf inactive | MCHR1 antagonist inactive
COc1cc2c(cc1OC)C(=O)N1[C@H]3c4ccccc4OC[C@@H]3[C@H](c3ccccc3)[C@]1(C)C(=O)N2	none (no result: GPR7 antagonist, HCV NS3 hel inh, p-CIP stab down, DNA FID counter)
CC(N)=Nc1ccc([N+](=O)[O-])cc1	none
Cc1ccc(C(=O)NC2CCCc3ccccc32)cc1[N+](=O)[O-] (configuration not stated)	GPR7 antagonist 34 | GPR7 antag conf 25 | MCHR1 antagonist 55
CCC(C)NC(=O)C1CCC(CNS(=O)(=O)c2cccc3nsnc23)CC1 (configuration not stated)	none
CC(C)(C)c1cc(Cl)ccc1OCCOCCN1CCCC1	GPR7 antagonist 24 | GPR7 antag conf 35 | MCHR1 antagonist 41
CN(C)Cc1c(C(=O)N/N=C/c2ccccc2OCc2c(F)cccc2Cl)nnn1-c1nonc1N	GPR7 antagonist 35.1 | GPR7 antag conf 33.7 | MCHR1 antagonist 65.8
Cc1ccc(C(=O)N2CCN(c3ccc(NC(=O)c4ccc5c(c4)OCCO5)cc3)CC2)cc1	GPR7 antagonist 32 | GPR7 antag conf 33 | MCHR1 antagonist 65
Cc1cccc(N(CC(=O)NC2CCCCC2)C(=O)CCCC(=O)Nc2ccccn2)c1C	GPR7 antagonist 29 | GPR7 antag conf inactive | MCHR1 antagonist inactive
S=C(NCCc1cccc(Cl)c1)NCc1ccccc1	GPR7 antagonist 23 (no result: core dimer inh) | GPR7 antag conf inactive | MCHR1 antagonist inactive
COc1cc(/C=C2\SC(=S)N(C(Cc3ccccc3)C(=O)O)C2=O)ccc1O (configuration not stated)	GPR7 antagonist 22.0 | GPR7 antag conf inactive | MCHR1 antagonist inactive
Cc1ccc(N2CC(C(=O)Nc3nnc(SCC(=O)NCC4CCCO4)s3)CC2=O)cc1C (configuration not stated)	none
CC(C)CC1Nc2ccc(C(=O)NCCCN3CCCCC3C)cc2NC1=O (configuration not stated)	none
O=C(NC1CCCCC1)C(c1ccccc1F)N(C(=O)c1csnn1)C1CCCC1 (configuration not stated)	GPR7 antagonist 23 | GPR7 antag conf inactive | MCHR1 antagonist inactive
Cc1cc(C)c(S(=O)(=O)NCC2CCC(C(=O)NCCCN3CCOCC3)CC2)c(C)c1 (configuration not stated)	GPR7 antagonist 22 (no result: core dimer inh) | GPR7 antag conf inactive | MCHR1 antagonist inactive
COC(=O)c1c(NC(=O)CN2CCCC(C)C2)c2c(C)cccc2n1C (configuration not stated)	GPR7 antagonist 26 | GPR7 antag conf inactive | MCHR1 antagonist 27
O=C(O)c1ccccc1NC(=O)C1CCCO1 (configuration not stated)	none
O=C(c1c(F)c(F)c(F)c(F)c1F)N1CCN(c2cccc(C(F)(F)F)c2)CC1	none
Cc1ccc(N2CCN(CC3CC=CCC3)CC2)cc1 (configuration not stated)	none
O=C(COc1ccc(Cl)cc1)Nc1ccc2c(c1)C(=O)NC2=O	GPR7 antagonist 33 | GPR7 antag conf 24 | MCHR1 antagonist 27
CC(=O)c1ccc(OCC(=O)N2CCCC(Nc3ccc(C)c(C)c3)C2)cc1 (configuration not stated)	none
Cc1ccc(Nc2nc(N)nc(CSc3nc(C)cc(C)n3)n2)cc1	GPR7 antagonist 25.7 | GPR7 antag conf inactive | MCHR1 antagonist inactive

Source: PubChem
